In ChEMBL document CHEMBL2146388, “Sinularosides A and B, bioactive 9,11-secosteroidal glycosides from the South China Sea soft coral Sinularia humilis Ofwegen” (J Nat Prod, 2012):
The source made the active and inactive calls. No cut-off for these calls is given here.

Legend:
Zymoseptoria tritici = assay: Antifungal activity against Septoria tritici assessed as zone of inhibition at 0.05 mg by agar diffusion method; type: functional; conditions: read-out: IZ
Procedure, shortened: (§1)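 Fungi are grown on MPY medium. A 9 mm sterile filter disk is loaded with 0.05 mg of compound (50 μL of a 1.0 mg/mL acetone solution), laid on the agar, and then sprayed with a fungal suspension. The inhibition zone is scored, with an acetone control.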

HepG2 = assay: Cytotoxicity against human HepG2 cells by MTT assay; type: functional, cell-based
Procedure, shortened: (§2)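 Growth inhibition is read colorimetrically by a modified MTT method on HepG2 or Caco-2 cells. Adriamycin is the positive control. IC50 is reported.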

[Chlorella] fusca = Antimicrobial activity against Chlorella fusca assessed as zone of inhibition at 0.05 mg by agar diffusion method; type: functional; conditions: Scenedesmus fuscus; read-out: IZ
Procedure, shortened: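 The microalga Chlorella fusca is tested on CP medium. A sterile 9 mm paper disk carries 0.05 mg of compound from a 1.0 mg/mL acetone solution and is placed on the agar, which is then sprayed with the algal suspension. The zone of growth inhibition is recorded, with acetone as control.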

Escherichia coli = assay: Antibacterial activity against Escherichia coli assessed as zone of inhibition at 0.05 mg by agar diffusion method; type: functional; conditions: read-out: IZ
Procedure, shortened: (§3)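 Compound is dissolved in acetone at 1.0 mg/mL, and 0.05 mg is applied to a sterile 9 mm filter disk. The disk is placed on NB agar and sprayed with a bacterial suspension. Read-out is the inhibition zone around the disk. Acetone serves as the solvent control.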

Priestia megaterium = assay: Antibacterial activity against Bacillus megaterium assessed as zone of inhibition at 0.05 mg by agar diffusion method; type: functional; conditions: read-out: IZ; procedure, shortened: as §3
Microbotryum violaceum = assay: Antifungal activity against Microbotryum violaceum assessed as zone of inhibition at 0.05 mg by agar diffusion method; type: functional; conditions: read-out: IZ; procedure, shortened: as §1
Caco-2 = assay: Cytotoxicity against human Caco2 cells by MTT assay; type: functional, cell-based; procedure, shortened: as §2

Structure (SMILES) | zone of inhibition at 50 µg/disc (Zymoseptoria tritici) | growth inhibition (GI) (HepG2) | zone of inhibition at 50 µg/disc ([Chlorella] fusca) | zone of inhibition at 50 µg/disc (Escherichia coli) | zone of inhibition at 50 µg/disc (Priestia megaterium) | zone of inhibition at 50 µg/disc (Microbotryum violaceum) | growth inhibition (GI) (Caco-2) | IC50 (HepG2) | IC50 (Caco-2)
C=C(CC[C@@H](C)[C@H]1CC[C@@H]([C@@H]2CC=C3C[C@@H](O[C@@H]4O[C@@H](C)[C@@H](OC(C)=O)[C@@H](O)[C@@H]4O)CC[C@]3(C)C2=O)[C@]1(C)CCO)C(C)C [SINULAROSIDE B] | 15 mm | inactive | 14 mm | 0 mm | 30 mm | 17 mm | inactive | – | –
COc1cccc2c1C(=O)c1c(O)c3c(c(O)c1C2=O)C[C@@](O)(C(=O)CO)C[C@@H]3O[C@H]1C[C@H](N)[C@H](O)[C@H](C)O1 [DOXORUBICIN] | – | – | – | – | – | – | – | 2.7 µM | 2.7 µM
C=C(CC[C@@H](C)[C@H]1CC[C@@H]([C@@H]2CC=C3C[C@@H](O[C@@H]4O[C@@H](C)[C@@H](O)[C@@H](O)[C@@H]4O)CC[C@]3(C)C2=O)[C@]1(C)CCO)C(C)C [SINULAROSIDE A] | 14 mm | inactive | 12 mm | 0 mm | 30 mm | 17 mm | inactive | – | –
CN[C@@H]1[C@H](O[C@H]2[C@H](O[C@H]3[C@H](O)[C@@H](O)[C@H](N=C(N)N)[C@@H](O)[C@@H]3N=C(N)N)O[C@@H](C)[C@]2(O)C=O)O[C@@H](CO)[C@H](O)[C@H]1O [STREPTOMYCIN] | – | – | – | 25 mm | 30 mm | – | – | – | –
CC(=O)N1CCN(c2ccc(OCC3COC(Cn4ccnc4)(c4ccc(Cl)cc4Cl)O3)cc2)CC1 (configuration not stated) [KETOCONAZOLE] | 14 mm | – | – | – | – | 15 mm | – | – | –
CC1(C)S[C@@H]2[C@H](NC(=O)Cc3ccccc3)C(=O)N2[C@H]1C(=O)O [PENICILLIN G] | – | – | – | 20 mm | 28 mm | – | – | – | –
